Measurements from ChEMBL document CHEMBL4680349, “Design, synthesis and evaluation of 1-benzyl-1H-imidazole-5-carboxamide derivatives as potent TGR5 agonists” (Bioorg Med Chem, 2021).
The source made the active and inactive calls.

Assays:
[1] = target: T1, G-protein coupled bile acid receptor 1 (Homo sapiens, UniProt Q8TDU6); test: Agonist activity at human TGR5 transfected in HEK293T cells assessed intracellular cAMP level by HTRF assay; type: functional, cell-based
T1 sequence (Q8TDU6 whole entry): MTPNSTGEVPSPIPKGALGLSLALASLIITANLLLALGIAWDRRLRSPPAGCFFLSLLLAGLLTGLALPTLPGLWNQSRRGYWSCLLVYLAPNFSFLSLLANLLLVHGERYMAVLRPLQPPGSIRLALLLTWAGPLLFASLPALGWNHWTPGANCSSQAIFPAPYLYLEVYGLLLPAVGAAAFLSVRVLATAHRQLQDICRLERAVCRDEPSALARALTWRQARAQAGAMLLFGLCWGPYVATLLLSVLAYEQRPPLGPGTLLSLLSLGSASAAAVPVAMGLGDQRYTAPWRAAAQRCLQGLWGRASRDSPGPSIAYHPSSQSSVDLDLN

[2] = target: T2, G-protein coupled bile acid receptor 1 (Mus musculus, UniProt Q80SS6); test: Agonist activity at mouse TGR5 transfected in HEK293T cells assessed intracellular cAMP level by HTRF assay; type: functional, cell-based
T2 sequence (Q80SS6 whole entry): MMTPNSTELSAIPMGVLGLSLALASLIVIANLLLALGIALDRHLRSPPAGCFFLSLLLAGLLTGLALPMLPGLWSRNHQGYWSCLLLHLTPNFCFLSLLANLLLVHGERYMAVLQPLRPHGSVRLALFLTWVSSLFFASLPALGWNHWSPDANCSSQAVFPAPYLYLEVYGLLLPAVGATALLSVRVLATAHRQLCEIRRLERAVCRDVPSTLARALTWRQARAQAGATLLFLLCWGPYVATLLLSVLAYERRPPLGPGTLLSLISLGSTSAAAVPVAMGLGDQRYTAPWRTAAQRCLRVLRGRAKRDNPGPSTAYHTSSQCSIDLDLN
Outline: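 Run by the same cAMP HTRF method used for human TGR5, with compounds from 10 mM DMSO stocks. EC50 given as mean ± SEM of three independent experiments.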

[3] = target: T3, G-protein coupled bile acid receptor 1 (Homo sapiens) (UniProt Q8TDU6); test: Agonist activity at human TGR5 transfected in HEK293T cells assessed intracellular cAMP level at 10 uM by HTRF assay; type: functional, cell-based
T3 sequence (whole entry): T1 sequence (Q8TDU6 whole entry)
Outline: (§1)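 HEK293T stable line made by lentiviral transfection with drug selection. cAMP measured by HTRF cAMP dynamic 2 kit. Compounds from 10 mM DMSO stocks. 10 μM LCA defined as 100% and 0.1% DMSO as 0% hTGR5 activation. Mean of three independent experiments.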

[4] = target: T3, G-protein coupled bile acid receptor 1 (Homo sapiens); test: Agonist activity at human TGR5 transfected in HEK293T cells assessed intracellular cAMP level at 40 uM by HTRF assay; type: functional, cell-based; conditions: filed as agonist; outline: as §1
[5] = target: T4, Bile acid receptor (Homo sapiens) (UniProt Q96RI1); test: Agonist activity at GST-tagged human FXR-LBD using biotinylated SRC-1 peptide as substrate at 50 uM by HTRF assay
T4 sequence (whole entry): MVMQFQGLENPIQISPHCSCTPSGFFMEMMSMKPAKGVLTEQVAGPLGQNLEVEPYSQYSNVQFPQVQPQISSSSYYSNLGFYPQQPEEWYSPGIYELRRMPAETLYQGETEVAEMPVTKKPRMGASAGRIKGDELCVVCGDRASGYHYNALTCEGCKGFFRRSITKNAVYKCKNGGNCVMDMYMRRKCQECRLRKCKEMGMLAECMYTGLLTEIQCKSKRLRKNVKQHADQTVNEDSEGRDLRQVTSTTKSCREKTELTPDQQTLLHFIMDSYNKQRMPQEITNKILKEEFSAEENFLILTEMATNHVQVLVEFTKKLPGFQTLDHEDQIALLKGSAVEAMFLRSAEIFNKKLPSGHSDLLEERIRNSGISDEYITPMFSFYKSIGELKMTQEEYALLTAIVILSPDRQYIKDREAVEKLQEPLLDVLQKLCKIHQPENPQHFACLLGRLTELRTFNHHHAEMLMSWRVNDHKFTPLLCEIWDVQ
Outline: (§2)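 Reaction mix in HTRF buffer (50 mM Hepes pH 7.0, 125 mM KF, 0.125% CHAPS, 0.05% dry milk): 10 nM GST-FXRα LBD, 100 nM biotin-SRC1, 0.83 nM Eu-anti-GST, 41.75 nM streptavidin-XL665. Incubated at room temperature, read as (665/620 nm)×10,000. 50 μM CDCA defined as 100% and 0.1% DMSO as 0% activation.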

[6] = Stability of the compound in human plasma assessed as parent compound remaining measured after 60 mins; type: ADME, cell-free; conditions: read-out: Stabilty
A549 = test: Cytotoxicity against human A549 cells assessed as reduction in cell viability incubated for 24 hrs by CCK8 assay; type: functional, cell-based; conditions: A549, 24 h
Outline: (§3)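 Cells exposed to compounds for 24 h, then viability read by CCK8 assay to give IC50.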

Mus musculus [7] = test: Antidiabetic activity against in C57BL/6J mouse assessed reduction in glucose AUC at 30 mg/kg, po pretreated for 60 mins followed by 2 g/kg glucose orally administered measured upto 120 mins by OGTT method relative to control; type: functional; design: scale not given: the % may be the effect or the level left; conditions: time min <=180
[8] = target: T4, Bile acid receptor (Homo sapiens); test: Agonist activity at GST-tagged human FXR-LBD using biotinylated SRC-1 peptide as substrate at 20 uM by HTRF assay; outline: as §2
[9] = Stability of the compound in human plasma assessed as parent compound remaining measured after 120 mins; type: ADME, cell-free; conditions: read-out: Stabilty
[10] = target: T4, Bile acid receptor (Homo sapiens); test: Agonist activity at GST-tagged human FXR-LBD using biotinylated SRC-1 peptide as substrate at 10 uM by HTRF assay; outline: as §2
HeLa = test: Cytotoxicity against human HeLa cells assessed as reduction in cell viability incubated for 24 hrs by CCK8 assay; type: functional, cell-based; outline: as §3
Mus musculus [11] = test: Induction of GLP-1 secretion in TGR5 knock out C57BL/6J mouse assessed as serum GLP-1 level at 30 mg/kg, po followed by 2 g/kg glucose orally administered measured after 5 mins by ELISA relative to control; type: functional, organism-based
Outline: (§4)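 Eight-week-old WT or TGR5−/− mice fasted overnight, then given vehicle (0.25% CMC) or compound 30 mg/kg orally. Oral glucose 2.0 g/kg 1 h later. Blood taken 5 min after glucose into tubes with DPP IV inhibitor and EDTA. Serum active GLP-1(7–36 amide) measured by ELISA.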

Mus musculus [12] = test: In vivo agonist activity at TGR5 in wild type C57BL/6J mouse assessed as induction of GLP-1 secretion at 30 mg/kg, po followed by 2 g/kg glucose orally administered measured after 5 mins by ELISA relative to control; type: functional, organism-based; outline: as §4

**Q.** Which EC50 [1] does the source give for `O=C(c1cncn1Cc1ccccc1)N1CCN(C2CC2)c2ccccc21` here?
**A.** 1750 nM

**Q.** What about the EC50 [2] of the same compound?
**A.** 3500 nM

**Q.** For `COc1ccc(N2CCN(C(=O)c3cncn3[C@H](C)c3ccccc3)CC2)cc1`, which EC50 [1] is on record?
**A.** 4390 nM

**Q.** And the Activity ([3]; filed as agonist)?
**A.** 79.1%

**Q.** What about the Activity [4] of the same compound?
**A.** 89.7%

**Q.** For `O=C(c1cncn1Cc1ccccc1Cl)N1CCN(C2CC2)c2ccccc21`, which EC50 [1] is on record?
**A.** 118 nM

**Q.** What about the EC50 [2] of the same compound?
**A.** 3690 nM

**Q.** Which results are given for `Cc1ccc(NC(=O)c2cncn2[C@H](C)c2ccccc2)cc1`?
**A.** Activity [3]: 20.2%; Activity [4]: 63.3%

**Q.** For `C[C@H](c1ccccc1)n1cncc1C(=O)Nc1cccc(F)c1`, which Activity [3] is on record?
**A.** 20.1%

**Q.** What about the Activity [4] of the same compound?
**A.** 56.2%

**Q.** With `C[C@H](c1ccccc1)n1cncc1C(=O)Nc1ccc(F)cc1` as the compound, how does the Activity ([3]; filed as agonist) read?
**A.** 51.3%

**Q.** And the Activity [4]?
**A.** 85.2%

**Q.** What does the source list for `C[C@H](c1ccccc1)n1cncc1C(=O)N(C)c1ccc(F)cc1`?
**A.** EC50 [1]: 1050 nM; Activity ([3]; filed as agonist): 70.9%; Activity [4]: 85.4%

**Q.** Which Activity [3] does the source give for `COc1ccc(NC(=O)c2cncn2[C@H](C)c2ccccc2)cc1` here?
**A.** 25.3%

**Q.** And the Activity [4]?
**A.** 66.5%

**Q.** With `O=C(c1cncn1Cc1ccc(F)cc1F)N1CCN(C2CC2)c2ccccc21` as the compound, how does the EC50 [1] read?
**A.** 338 nM

**Q.** What about the EC50 [2] of the same compound?
**A.** > 10000 nM

**Q.** What does the source list for `COc1ccccc1N1CCN(C(=O)c2cncn2[C@H](C)c2ccccc2)CC1`?
**A.** Activity [3]: 17.4%; Activity [4]: 49.2%

**Q.** With `C[C@H](c1ccccc1)n1cncc1C(=O)Nc1ccc(Cl)cc1` as the compound, how does the Activity [3] read?
**A.** 37.7%

**Q.** What about the Activity [4] of the same compound?
**A.** 84.1%

**Q.** With `O=C(c1cncn1Cc1ccc(F)cc1)N1CCN(C2CC2)c2ccccc21` as the compound, how does the EC50 [1] read?
**A.** 568 nM

**Q.** And the EC50 [2]?
**A.** > 10000 nM

**Q.** With `O=C(c1cncn1Cc1cc(Cl)ccc1Cl)N1CCN(C2CC2)c2ccccc21` as the compound, how does the Activity [5] read?
**A.** 0.31%

**Q.** And the EC50 [1]?
**A.** 9.5 nM

**Q.** And the remaining at 1 h [6]?
**A.** 112%

**Q.** What about the IC50 (A549) of the same compound?
**A.** > 50000 nM

**Q.** And the Activity (Mus musculus [7])?
**A.** 13.7%

**Q.** And the Activity [8]?
**A.** -0.8%

**Q.** What about the remaining at 2 h [9] of the same compound?
**A.** 105%

**Q.** What about the Activity [10] of the same compound?
**A.** 2.3%

**Q.** What about the EC50 [2] of the same compound?
**A.** 832 nM

**Q.** What about the IC50 (HeLa) of the same compound?
**A.** > 50000 nM

**Q.** With `C[C@H](c1ccccc1)n1cncc1C(=O)N1CCN(c2ccccc2)CC1` as the compound, how does the Activity ([3]; filed as agonist) read?
**A.** 41.7%

**Q.** What about the Activity [4] of the same compound?
**A.** 81.6%

**Q.** For `O=C(c1cncn1Cc1ccc(Cl)cc1Cl)N1CCN(C2CC2)c2ccccc21`, which Activity [5] is on record?
**A.** -1.1%

**Q.** What about the EC50 [1] of the same compound?
**A.** 6.8 nM

**Q.** What about the remaining at 1 h [6] of the same compound?
**A.** 107%

**Q.** What about the IC50 (A549) of the same compound?
**A.** > 50000 nM

**Q.** And the Activity (Mus musculus [11])?
**A.** inactive

**Q.** And the Activity (Mus musculus [7])?
**A.** 15.8%

**Q.** And the Activity (Mus musculus [12])?
**A.** Active

**Q.** And the Activity [8]?
**A.** 1.6%

**Q.** And the remaining at 2 h [9]?
**A.** 104%

**Q.** What about the Activity [10] of the same compound?
**A.** 1.1%

**Q.** And the EC50 [2]?
**A.** 611 nM

**Q.** And the IC50 (HeLa)?
**A.** > 50000 nM

**Q.** For `C[C@H](c1ccccc1)n1cncc1C(=O)N1CCN(C2CC2)c2ccccc21`, which EC50 [1] is on record?
**A.** 330 nM

**Q.** And the Activity ([3]; filed as agonist)?
**A.** 89.8%

**Q.** And the Activity [4]?
**A.** 97.4%

**Q.** What does the source list for `C[C@H](c1ccccc1)n1cncc1C(=O)N1CCCc2ccccc21`?
**A.** Activity ([3]; filed as agonist): 48.3%; Activity [4]: 77.1%

**Q.** With `C[C@H](c1ccccc1)n1cncc1C(=O)N1CCOc2ccccc21` as the compound, how does the Activity ([3]; filed as agonist) read?
**A.** 54.1%

**Q.** And the Activity [4]?
**A.** 74.5%

**Q.** What does the source list for `C[C@H](c1ccccc1)n1cncc1C(=O)N(C)c1ccc(Cl)cc1`?
**A.** Activity ([3]; filed as agonist): 63.1%; Activity [4]: 71.9%

**Q.** For `C[C@H](c1ccccc1)n1cncc1C(=O)Nc1ccccc1F`, which Activity [3] is on record?
**A.** 16.5%

**Q.** And the Activity [4]?
**A.** 48.4%

**Q.** Which Activity ([3]; filed as agonist) does the source give for `Cc1ccc(N(C)C(=O)c2cncn2[C@H](C)c2ccccc2)cc1` here?
**A.** 62.1%

**Q.** And the Activity [4]?
**A.** 86.7%

**Q.** Which EC50 [1] does the source give for `C[C@H](c1ccccc1)n1cncc1C(=O)N1CCN(c2ccccc2F)CC1` here?
**A.** 1090 nM

**Q.** What about the Activity ([3]; filed as agonist) of the same compound?
**A.** 79.3%

**Q.** What about the Activity [4] of the same compound?
**A.** 95.3%
